Source: PubChem (several laboratories)
Yeast growth inh: yeast BB579 growth reduction in restrictive medium; S. cerevisiae BB579 growth, OD615, 48 h; inhibition, % at 10 µM; actives 0.51% (n = 140,000);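 active = inhibition above a set limit, 3 SD over the mean compound inhibition, cut at about 44% in these data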
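Assay system – yeast BB579 (DeaD) · Dosing – single compound dose of 10 µM, 0.25% DMSO final · Detection – OD615 turbidity measurement · Buffer or medium – CSMM-D restrictive synthetic medium containing dextrose (glucose) · Benchmarks – positive control amphotericin B 10 µg/mL · Incubation – 48 h exposure, 30 °C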
Yeast life ext: yeast lifespan extension; AID 775; inhibition of the nicotinamide effect, % at 10 µM; S. cerevisiae growth with nicotinamide, OD615; deaD strain in restrictive glucose medium; actives 0.68% (n = 130,000);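 active = inhibition above a set limit, placed 3 SD over the median of all compounds, cut at about 26% in these data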;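 also: 0% = nicotinamide-treated wells and 100% = cells grown without nicotinamide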
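Assay system: engineered S. cerevisiae DeaD replicative-lifespan strain, galactose-grown log-phase cells; Buffer or medium: CSMM-D glucose medium, restrictive; Probe or stimulus: nicotinamide 1.5 mM; Compound: single dose 10 µM compound, 0.25% DMSO; Schedule: 4 h preincubation then 48 h treatment at 30 °C; Technique: OD615 measurement.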
bCat KO growth: beta-catenin-lacking colon tumor cell growth suppression | HCT116 beta-catenin knockout viability, CellTiter-Glo, 60 h; active compounds read low | viability, % at 10 µM | actives 1.5% (n = 140,000) | AID 818;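 active = viability at or under a set limit, the compound median less 4 SD, cut at about 6% in these data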;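 also: 0% = Hyamine 1622 control at 20 µM and 100% = untreated cell control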
SDO1 yeast rescue: compounds rescuing growth of sdo1-depleted yeast, bone marrow failure model; S. cerevisiae sdo1-depleted JHY4D growth rescue, OD600 30 h; active compounds read high; pdr5 snq2 efflux-pump mutant strain; z-score at 10 µM; actives 0.21% (n = 140,000); AID 817;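 active = z-score above 3 at both the 24 hr and the 30 hr optical density reads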;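 also: z-score against mean and SD of all compound wells on the same plate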
HCT116 PTEN-null: growth suppressors of cells with PTEN tumor suppressor deletion; HCT116 PTEN-null viability, CellTiter-Glo, 60 h; active compounds read low; viability, % at 10 µM; actives 1.2% (n = 140,000);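 active = viability at or below a set limit, 4 SD under the median of all tested compounds, cut at about 3.7% in these data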;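 also: PTEN knockout HCT116 line with beta catenin targeted HCT116 as companion control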
* = called active by the depositor; · = no result shown; [ ] = dose if it differs, or a comment. In the library only some 2.8% were active in any assay of this set; here they are far more common.

SMILES	Yeast growth inh	Yeast life ext	bCat KO growth	SDO1 yeast rescue	HCT116 PTEN-null
CC1CC(=O)N(CC(=O)N2CCCC2)c2ccccc2S1 (stereo not drawn)	-8.7	-6.3	101.6	0.9	101.1
N#C/C(=C\c1cccc(NC(=O)c2ccccc2Cl)c1)C(=O)NCCc1ccccc1	-38.2	2.1	1.2*	-1.97	1.5*
CCNc1nc(SC)nc(N(C#N)CC(=O)OC)n1	-42.2	-1.4	97.6	-0.05	96.4
Cc1[nH]n(-c2ccccc2)c(=O)c1C(C[N+](=O)[O-])c1ccc(Cl)cc1 (stereo not drawn)	-21.5	17.9	17.3	-1.71	36.0
CCN1CCN(C(=S)c2ccc(SC)cc2)CC1	3.6	-1.5	103.7	0.13	98.4
CCN(C(=O)CSc1nnc2c3ccccc3n(CC)c2n1)C1CCS(=O)(=O)C1 (stereo not drawn)	-14.5	-4.9	91.0	1.58	96.2
COc1ccc(C(=O)c2oc3ccccc3c2NC(C)=O)cc1	-12.1	-11.2	92.0	0.39	100.4
CCc1nn(C(C)C(=O)NC(C)CCc2ccco2)c(=O)c2cc3occc3n12 (stereo not drawn)	-12.6	-20.2	82.5	0.27	89.0
N/C(Cc1ccc(Cl)c(Cl)c1)=N\OC(=O)c1cccs1	66.2*	-12.1	77.4	-1.69	76.0
Oc1ccc2ccccc2c1/C=N/n1cnnc1	-38.8	12.8	90.3	0.1	84.3
Cn1c(CSCc2ccc(Cl)c(Cl)c2)n[nH]c1=S	-13.2	-0.2	92.0	0.31	104.0
O=[N+]([O-])c1ccc(C2Oc3ccccc3C3CC(c4ccccc4)=NN32)s1 (stereo not drawn)	95.7*	-5.4	3.3*	-1.67	2.1*
O=C(CN1C(=O)COc2ccccc21)Nc1ccc2c(c1)OCCO2	-32.0	54.1*	94.0	0.19	86.8
O=C(CCCC(=O)N(CC(=O)NC1CCCC1)Cc1ccc(F)cc1)Nc1ccccn1	-29.9	33.8	93.4	0.55	92.2
O=C1CC(c2ccco2)Cc2nc(Nc3nc(-c4ccccc4)c4ccccc4n3)ncc21 (stereo not drawn)	-38.3	-6.1	3.4*	-0.19	3.5*
CC(C)(C)NC(=O)c1cccc(NC(=O)c2ccco2)c1	-7.2	·	102.3	-0.24	91.7
CCC(C)c1ccc2oc(-c3ccc(NC(=O)Cn4cnc5c(=O)n(C)c(=O)n(C)c54)cc3)nc2c1 (stereo not drawn)	-28.8	-28.8	1.6*	-0.82	1.5*
CCCn1c(/C=N/Nc2nc3ccccc3[nH]2)nc2ccccc21	-44.6	-5.9	3.6*	-1.2	3.0*
O=C1/C(=C/c2ccc(O)cc2)SC(=S)N1Cc1cccnc1	-41.2	5.0	93.8	0.37	92.5
Cc1cc(C(=O)N/N=C/c2cc([N+](=O)[O-])ccc2O)c2ccccc2n1	-21.1	-0.2	8.6	0.31	3.0*
CCCCN(C(=O)c1cccc2c(=O)c(C)c(-c3ccccc3)oc12)c1ccccc1	-23.7	29.3*	12.0	-0.87	15.8
CCOC(=S)N/C(=N\S(=O)(=O)c1ccc(C)cc1)c1ccccc1	-6.4	-3.8	76.7	-0.36	92.9
Cc1[nH]c2ccc(CNS(=O)(=O)c3ccc(S(=O)(=O)N4CCOCC4)cc3)cc2c1C	-14.5	-2.9	92.8	-0.18	88.2
CC(C)=C1C(=O)NN(c2ccc(C)c(Cl)c2)C1=O	-23.4	44.9*	93.4	0.89	105.2
CCN(CC)C(=O)CSc1nc(-c2cccs2)cc(-c2cccs2)c1C#N	-28.6	·	69.3	-1.56	58.6
SMILES	Yeast growth inh	Yeast life ext	bCat KO growth	SDO1 yeast rescue	HCT116 PTEN-null
c1ccc(-c2nc(-n3ccnc3)nc(-n3ccnc3)n2)cc1	73.8*	-28.7	18.5	-0.94	17.3
COC(=O)c1ccc(NC(=O)C(=O)N2CCN(C(=S)NCCc3ccccc3)CC2)cc1	-19.4	-5.7	74.4	0.53	81.0
Cc1ccc(/C=C/C(=O)NC2CCCCCCC2)o1	-65.8	38.1*	44.8	-0.69	52.6
Cc1cccc(NC(=O)CSc2nc3ccc(NC(=O)CSc4nnnn4-c4ccccc4)cc3s2)c1C	-72.0	-10.8	2.3*	-0.86	3.9
COc1ccc(N(C(=O)CCl)C(C(=O)NC2CCCCC2)c2cccnc2)cc1 (stereo not drawn)	-16.1	0.0	2.8*	0.45	2.5*
COc1ccccc1OCC(=O)NNC(=O)c1cccs1	-39.1	33.3*	94.0	0.9	95.7
Cc1ccc(S(=O)(=O)NC(=O)NCc2ccccn2)cc1	-40.0	0.1	104.3	0.17	110.8
COC(=O)C1=C(C)N(c2ccc(Cl)c(Cl)c2)C(=O)C1	-31.7	-6.7	3.6*	-1.66	3.6*
CC(NC(=O)/C(C#N)=C/c1ccc(Cl)c([N+](=O)[O-])c1)c1ccccc1 (stereo not drawn)	46.3*	5.4	1.6*	-2.09	1.2*
CCN(CC)C(=O)/C(=C\c1ccc(Br)cc1)NC(=O)c1ccccc1OC	-4.2	-0.2	84.4	-1.7	72.0
COc1ccc(OC)c(NC(=O)c2ccc3c(=O)n(CCc4ccccc4)c(=S)[nH]c3c2)c1	-20.8	-3.9	50.8	-0.43	42.0
Cc1sc(NC(=S)NC(=O)C(C)(C)C)c(C(N)=O)c1C	-41.4	9.0	102.8	0.58	95.2
COc1ccc2c(c1)cc(C(=O)O)n2C	41.1	-22.8	83.4	-0.09	92.5
CCOC(=O)c1nnn(-c2nonc2-n2cccc2)c1CCl	-21.1	55.0*	85.0	-0.79	85.1
Cc1cc(C)c(O)c(-c2cc(C(=O)Nc3ccc(S(=O)(=O)N4CCOCC4)cc3)[nH]n2)c1	-46.0	1.6	2.3*	0.43	1.2*
CCc1[nH]nc2c1C(c1ccc(Br)s1)C(C#N)=C(N)O2 (stereo not drawn)	-26.4	57.5*	34.4	-1.6	32.8
CC1CCCC2(C1)NC(=S)c1c(sc3c1CCCC3)N2 (stereo not drawn)	85.7*	-15.2	92.3	-1.43	83.2
CCOc1cc(C)c(C(C)C)cc1S(=O)(=O)NCc1ccccn1	-44.5	58.9*	95.0	-1.32	98.1
CCOC(=O)c1c(NC(=O)c2ccc(-n3cnnn3)cc2)sc2c1CCCC2	-17.2	0.1	3.4*	1.05	4.6
CCc1c(C)c(C#N)c2nc3ccccc3n2c1Cl	17.9	27.6*	4.0*	-1.98	2.2*
COc1ccc(CCCC(=O)Nc2ccccc2F)cc1	-7.5	-5.4	92.7	-0.31	96.2
Cc1cc2nc(-c3ccc(SCC(=O)N4CCc5ccccc54)nc3)[nH]c2cc1C	-31.0	-14.7	0.8*	-1.76	1.0*
CC(C)c1cc(N2CCN(C(=O)c3ccco3)CC2)n2c(nc3ccccc32)c1C#N	10.1	-3.8	92.7	-0.36	86.1
N#Cc1cccc(NC(=S)Nc2ccccc2)c1	-47.4	1.9	93.4	0.94	98.6
Cc1cccc(CN2CCN(C(=O)CCl)CC2)c1	5.4	0.7	44.4	0.93	38.8
